The results in this text go back to ChEMBL document CHEMBL5046221, “Identification of Pyrimidine-Based Lead Compounds for Understudied Kinases Implicated in Driving Neurodegeneration” (J Med Chem, 2022).

Series [1] concerns the target T1, Serine/threonine-protein kinase 17A (Homo sapiens, UniProt Q9UEE5).
T1 sequence (Q9UEE5 whole entry): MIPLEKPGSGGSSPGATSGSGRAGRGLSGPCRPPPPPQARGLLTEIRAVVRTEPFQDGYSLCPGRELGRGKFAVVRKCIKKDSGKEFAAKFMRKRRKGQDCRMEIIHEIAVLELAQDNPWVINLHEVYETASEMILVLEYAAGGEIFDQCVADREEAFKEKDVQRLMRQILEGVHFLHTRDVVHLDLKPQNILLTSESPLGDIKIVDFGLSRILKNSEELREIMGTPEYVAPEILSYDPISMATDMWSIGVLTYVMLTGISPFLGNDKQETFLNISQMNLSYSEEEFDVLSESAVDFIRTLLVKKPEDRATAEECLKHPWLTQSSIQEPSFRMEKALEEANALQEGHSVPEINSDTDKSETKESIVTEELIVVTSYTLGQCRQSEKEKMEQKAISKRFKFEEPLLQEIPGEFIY
The series can be described thus: Displacement of tracer K9 from NLuc fused DRAK1 (unknown origin) expressed in HEK293 cells by NanoBRET assay. The class given is cell-based. In general terms: In BRET a luciferase serves as donor, and the signal depends on an acceptor being close.

The target of series [2] is MAP/microtubule affinity-regulating kinase 3 (Homo sapiens, UniProt P27448). Put plainly: Displacement of tracer K9 from NLuc fused MARK3 (unknown origin) expressed in HEK293 cells by NanoBRET assay. The class given is cell-based.
The target in series [3] is Serine/threonine-protein kinase SIK2 (Homo sapiens, UniProt Q9H0K1). The series can be described thus: Inhibition of recombinant human SIK2 (1 to 276 residues) using KKKVSRSGLYRSPSMPENLNRPR as substrate measured after 40 mins in presence of [gamma33P]ATP by radiometric scintillation counting method. The procedure, abridged: (§1)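 Eurofins radiometric kinase assay run at ATP equal to Km for each kinase. 9-point dose–response in duplicate gives the IC50.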

In series [4] the target is Bone morphogenetic protein receptor type-1B (Homo sapiens, UniProt O00238). Put plainly: Inhibition of recombinant human BMPR1B (148 to end residues) using casein as substrate incubated for 40 mins in presence of [gamma-33P-ATP] by radiometric scintillation assay. The procedure, abridged: (§2)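 Eurofins radiometric enzymatic assay with ATP at Km for each kinase. IC50 was derived from a 9-point dose–response curve run in duplicate.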

Series [5] is described as follows: Kinetic solubility of compound in PBS at pH 7.4 incubated for 24 hrs by chemiluminscent nitrogen detection method. In kind it is physicochemical. Conditions: buffer, pH 7.4, 24 h. The procedure, abridged:
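Filtrates were quantified by total chemiluminescent nitrogen determination against a calibration curve, with correction for background nitrogen from DMSO and medium.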

Series [6] concerns the target Tyrosine-protein kinase JAK2 (Homo sapiens) (UniProt O60674). The series can be described thus: Inhibition of recombinant human JAK2 (808 to end residues) using KTFCGTPEYLAPEVRREPRILSEEEQEMFRDFDYIADWC as substrate at 1 uM incubated for 40 mins in presence of [gamma-33P-ATP] by radiometric scintillation assay relative to control. The procedure, abridged: (§3)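 Eurofins radiometric kinase assay with ATP at Km for each kinase. Compound was tested at a single 1 μM concentration in duplicate, and the result is reported as percent of control.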

Series [7] addresses T2, Serine/threonine-protein kinase 17B (Homo sapiens) (UniProt O94768).
T2 sequence (whole entry): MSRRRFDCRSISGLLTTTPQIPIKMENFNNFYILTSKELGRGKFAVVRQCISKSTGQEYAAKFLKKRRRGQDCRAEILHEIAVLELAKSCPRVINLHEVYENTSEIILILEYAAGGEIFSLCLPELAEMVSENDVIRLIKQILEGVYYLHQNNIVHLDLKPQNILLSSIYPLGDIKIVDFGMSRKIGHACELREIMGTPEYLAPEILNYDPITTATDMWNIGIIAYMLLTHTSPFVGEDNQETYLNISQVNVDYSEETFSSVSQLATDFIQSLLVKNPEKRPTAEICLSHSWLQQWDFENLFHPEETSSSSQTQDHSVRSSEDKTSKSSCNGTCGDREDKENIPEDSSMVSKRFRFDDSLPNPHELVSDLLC
The series can be described thus: Inhibition of full length recombinant human DRAK2 using KKRPQRRYSNVF as substrate at 1 uM incubated for 120 mins in presence of [gamma-33P-ATP] by radiometric scintillation assay relative to control. The procedure, abridged:
as §3

Series [8] has as its target T3, BMP-2-inducible protein kinase (Homo sapiens, UniProt Q9NSY1). Put plainly: Residual activity of human BMP2K at 1 uM using peptide as substrate incubated for 120 mins in presence of [gamma-33P-ATP] by radiometric scintillation assay relative to control.
Series [9] can be described thus: Inhibition of human TTBK1 (1 to 479 residues) using Casein as substrate measured after 40 mins in presence of [gamma33P]ATP by scintillation counting method. The procedure, abridged:
as §1

The target in series [10] is T4, Inhibitor of nuclear factor kappa-B kinase subunit epsilon (Homo sapiens, UniProt Q14164).
T4 sequence (Q14164 whole entry): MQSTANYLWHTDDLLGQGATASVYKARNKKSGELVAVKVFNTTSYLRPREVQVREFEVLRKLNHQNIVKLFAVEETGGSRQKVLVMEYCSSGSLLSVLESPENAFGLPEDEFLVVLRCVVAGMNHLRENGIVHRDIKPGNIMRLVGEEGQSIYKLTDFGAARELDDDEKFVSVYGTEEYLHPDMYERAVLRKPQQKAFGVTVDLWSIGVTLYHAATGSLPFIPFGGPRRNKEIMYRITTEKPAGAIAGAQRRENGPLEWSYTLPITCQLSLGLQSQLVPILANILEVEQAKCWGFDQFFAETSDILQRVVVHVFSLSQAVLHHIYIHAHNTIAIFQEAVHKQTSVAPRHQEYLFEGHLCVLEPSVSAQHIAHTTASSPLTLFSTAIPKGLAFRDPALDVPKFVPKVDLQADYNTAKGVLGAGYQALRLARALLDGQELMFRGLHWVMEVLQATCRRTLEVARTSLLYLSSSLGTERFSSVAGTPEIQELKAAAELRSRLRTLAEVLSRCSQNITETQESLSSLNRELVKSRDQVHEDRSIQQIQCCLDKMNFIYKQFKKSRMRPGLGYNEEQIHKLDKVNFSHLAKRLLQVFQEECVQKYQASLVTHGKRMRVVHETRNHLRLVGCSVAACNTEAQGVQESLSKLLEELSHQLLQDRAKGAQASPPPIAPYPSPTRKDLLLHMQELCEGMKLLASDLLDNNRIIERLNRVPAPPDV
The series can be described thus: Inhibition of full length recombinant human IKKepsilon using casein as substrate incubated for 40 mins in presence of [gamma-33P-ATP] by radiometric scintillation assay. The procedure, abridged: as §1

For series [11], the target named is MAP kinase-interacting serine/threonine-protein kinase 2 (Homo sapiens, UniProt Q9HBH9). The series can be described thus: Inhibition of full length recombinant human MKNK2 using myelin basic protein as substrate incubated for 40 mins in presence of [gamma-33P-ATP] by radiometric scintillation assay. The procedure, abridged:
as §1

Series [12] deals with T3, BMP-2-inducible protein kinase. Put plainly: Inhibition of 1recombinant human BMP2K using myelin basic protein as substrate incubated for 120 mins in presence of [gamma-33P-ATP] by radiometric scintillation assay.
For series [13], the target named is Serine/threonine-protein kinase PRP4 homolog (Homo sapiens, UniProt Q13523). Put plainly: Inhibition of recombinant human PRP4 (663 to end residues) using casein as substrate incubated for 120 mins in presence of [gamma-33P-ATP] by radiometric scintillation assay. The procedure, abridged: as §2
Sequence of Serine/threonine-protein kinase PRP4 homolog (Q13523 whole entry): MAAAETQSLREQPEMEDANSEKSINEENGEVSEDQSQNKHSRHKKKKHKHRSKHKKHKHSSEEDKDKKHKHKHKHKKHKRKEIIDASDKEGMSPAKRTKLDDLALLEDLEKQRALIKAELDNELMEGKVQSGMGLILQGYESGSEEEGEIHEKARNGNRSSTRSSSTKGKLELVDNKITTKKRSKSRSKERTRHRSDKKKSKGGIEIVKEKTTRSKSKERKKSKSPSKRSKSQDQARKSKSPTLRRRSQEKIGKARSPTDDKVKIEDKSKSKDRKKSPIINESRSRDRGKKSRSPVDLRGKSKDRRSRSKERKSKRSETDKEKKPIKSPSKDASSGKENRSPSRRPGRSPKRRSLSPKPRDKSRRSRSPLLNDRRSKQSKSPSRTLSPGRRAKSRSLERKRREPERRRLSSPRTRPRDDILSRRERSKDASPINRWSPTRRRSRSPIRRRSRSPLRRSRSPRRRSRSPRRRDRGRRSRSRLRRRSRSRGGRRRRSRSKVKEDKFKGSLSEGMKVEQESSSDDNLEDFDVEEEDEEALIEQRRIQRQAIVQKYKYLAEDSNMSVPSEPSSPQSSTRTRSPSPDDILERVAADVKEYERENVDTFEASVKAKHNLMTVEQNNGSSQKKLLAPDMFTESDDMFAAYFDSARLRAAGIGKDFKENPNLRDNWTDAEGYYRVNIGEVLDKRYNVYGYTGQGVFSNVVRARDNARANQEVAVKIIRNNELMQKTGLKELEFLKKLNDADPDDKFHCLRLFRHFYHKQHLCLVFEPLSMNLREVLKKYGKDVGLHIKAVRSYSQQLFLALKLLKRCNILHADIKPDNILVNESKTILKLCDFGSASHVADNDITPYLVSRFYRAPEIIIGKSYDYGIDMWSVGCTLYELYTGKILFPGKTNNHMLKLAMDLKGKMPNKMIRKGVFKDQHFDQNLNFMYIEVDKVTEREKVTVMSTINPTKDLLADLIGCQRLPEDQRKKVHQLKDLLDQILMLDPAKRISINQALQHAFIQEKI

Sequence of Tyrosine-protein kinase JAK2 (Homo sapiens) (O60674 whole entry): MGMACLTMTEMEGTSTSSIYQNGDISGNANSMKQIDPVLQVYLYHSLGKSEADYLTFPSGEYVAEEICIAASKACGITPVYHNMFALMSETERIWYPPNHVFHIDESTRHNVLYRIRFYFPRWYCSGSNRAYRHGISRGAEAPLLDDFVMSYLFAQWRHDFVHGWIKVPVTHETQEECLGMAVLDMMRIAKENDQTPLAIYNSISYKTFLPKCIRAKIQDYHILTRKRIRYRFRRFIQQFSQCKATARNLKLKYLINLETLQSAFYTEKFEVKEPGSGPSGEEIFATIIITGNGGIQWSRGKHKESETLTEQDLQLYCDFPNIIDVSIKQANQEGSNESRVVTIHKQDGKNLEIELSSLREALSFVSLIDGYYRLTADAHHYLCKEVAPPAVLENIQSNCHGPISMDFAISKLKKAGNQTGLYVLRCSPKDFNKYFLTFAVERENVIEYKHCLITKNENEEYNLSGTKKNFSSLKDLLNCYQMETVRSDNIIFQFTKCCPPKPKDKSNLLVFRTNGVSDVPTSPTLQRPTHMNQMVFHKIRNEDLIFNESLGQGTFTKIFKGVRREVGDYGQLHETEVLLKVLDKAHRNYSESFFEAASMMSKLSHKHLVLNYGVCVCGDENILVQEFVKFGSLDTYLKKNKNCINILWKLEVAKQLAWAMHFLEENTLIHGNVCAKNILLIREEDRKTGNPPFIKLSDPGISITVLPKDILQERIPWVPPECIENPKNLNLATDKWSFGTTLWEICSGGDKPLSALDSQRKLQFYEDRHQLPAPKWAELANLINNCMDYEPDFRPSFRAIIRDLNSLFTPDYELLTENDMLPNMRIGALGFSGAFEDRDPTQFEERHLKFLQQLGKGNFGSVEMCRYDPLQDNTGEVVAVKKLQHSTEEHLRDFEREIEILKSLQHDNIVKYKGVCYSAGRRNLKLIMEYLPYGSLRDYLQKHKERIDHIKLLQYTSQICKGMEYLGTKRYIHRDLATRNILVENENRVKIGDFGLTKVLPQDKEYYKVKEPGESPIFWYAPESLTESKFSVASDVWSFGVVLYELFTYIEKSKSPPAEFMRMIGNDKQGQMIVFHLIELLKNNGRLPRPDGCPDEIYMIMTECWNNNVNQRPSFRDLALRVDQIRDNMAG
Sequence of MAP/microtubule affinity-regulating kinase 3 (P27448 whole entry, the tested form may be a part): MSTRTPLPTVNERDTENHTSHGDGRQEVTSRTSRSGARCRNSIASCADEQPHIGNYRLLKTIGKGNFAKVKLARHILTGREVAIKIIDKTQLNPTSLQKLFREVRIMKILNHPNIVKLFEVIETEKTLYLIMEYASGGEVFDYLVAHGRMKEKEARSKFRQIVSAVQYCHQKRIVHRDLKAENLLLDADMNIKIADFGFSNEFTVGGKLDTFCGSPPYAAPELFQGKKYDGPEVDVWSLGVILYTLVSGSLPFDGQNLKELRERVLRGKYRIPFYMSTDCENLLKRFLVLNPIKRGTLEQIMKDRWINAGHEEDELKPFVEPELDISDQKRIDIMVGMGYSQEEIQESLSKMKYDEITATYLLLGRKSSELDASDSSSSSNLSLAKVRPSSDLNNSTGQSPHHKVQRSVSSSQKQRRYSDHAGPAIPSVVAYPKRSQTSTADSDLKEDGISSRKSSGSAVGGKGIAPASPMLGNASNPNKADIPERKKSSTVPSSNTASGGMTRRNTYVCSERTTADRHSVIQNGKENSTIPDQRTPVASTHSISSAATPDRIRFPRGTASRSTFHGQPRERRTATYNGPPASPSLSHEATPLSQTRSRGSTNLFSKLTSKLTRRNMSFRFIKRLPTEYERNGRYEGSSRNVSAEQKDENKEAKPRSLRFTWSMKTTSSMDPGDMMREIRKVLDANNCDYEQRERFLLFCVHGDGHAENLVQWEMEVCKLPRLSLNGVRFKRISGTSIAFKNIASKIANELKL
T3 sequence (Q9NSY1 whole entry, looked up, the tested form may be a part): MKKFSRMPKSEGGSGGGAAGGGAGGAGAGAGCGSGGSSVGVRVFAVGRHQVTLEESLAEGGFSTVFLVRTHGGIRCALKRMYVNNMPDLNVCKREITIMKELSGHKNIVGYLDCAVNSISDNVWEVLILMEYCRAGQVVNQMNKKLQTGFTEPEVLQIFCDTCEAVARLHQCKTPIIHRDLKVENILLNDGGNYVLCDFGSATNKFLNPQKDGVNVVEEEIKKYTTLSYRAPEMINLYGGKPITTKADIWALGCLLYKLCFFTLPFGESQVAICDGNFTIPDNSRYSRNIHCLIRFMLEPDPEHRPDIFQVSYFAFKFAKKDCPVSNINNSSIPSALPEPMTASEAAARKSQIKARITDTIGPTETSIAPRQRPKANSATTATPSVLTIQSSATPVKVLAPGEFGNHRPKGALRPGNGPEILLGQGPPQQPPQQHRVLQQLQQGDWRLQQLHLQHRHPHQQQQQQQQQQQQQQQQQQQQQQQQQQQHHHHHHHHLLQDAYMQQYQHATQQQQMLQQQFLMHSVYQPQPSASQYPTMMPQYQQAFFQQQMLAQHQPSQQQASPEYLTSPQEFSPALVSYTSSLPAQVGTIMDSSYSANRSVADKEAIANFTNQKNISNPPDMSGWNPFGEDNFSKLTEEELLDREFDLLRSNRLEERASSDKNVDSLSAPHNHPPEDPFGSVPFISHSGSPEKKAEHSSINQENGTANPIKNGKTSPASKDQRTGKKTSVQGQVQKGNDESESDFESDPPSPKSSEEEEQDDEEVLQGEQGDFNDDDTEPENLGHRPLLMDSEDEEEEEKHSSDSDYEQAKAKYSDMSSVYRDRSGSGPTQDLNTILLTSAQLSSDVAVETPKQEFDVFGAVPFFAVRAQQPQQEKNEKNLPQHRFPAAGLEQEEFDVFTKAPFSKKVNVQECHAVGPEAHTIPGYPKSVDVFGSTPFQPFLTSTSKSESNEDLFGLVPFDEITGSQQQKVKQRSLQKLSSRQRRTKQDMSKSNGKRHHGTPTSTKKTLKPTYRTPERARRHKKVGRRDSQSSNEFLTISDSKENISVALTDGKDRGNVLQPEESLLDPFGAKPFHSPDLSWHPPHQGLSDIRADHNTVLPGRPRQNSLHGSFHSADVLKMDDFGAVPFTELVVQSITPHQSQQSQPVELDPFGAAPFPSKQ
Sequence of Serine/threonine-protein kinase SIK2 (Q9H0K1 whole entry, the tested form may be a part): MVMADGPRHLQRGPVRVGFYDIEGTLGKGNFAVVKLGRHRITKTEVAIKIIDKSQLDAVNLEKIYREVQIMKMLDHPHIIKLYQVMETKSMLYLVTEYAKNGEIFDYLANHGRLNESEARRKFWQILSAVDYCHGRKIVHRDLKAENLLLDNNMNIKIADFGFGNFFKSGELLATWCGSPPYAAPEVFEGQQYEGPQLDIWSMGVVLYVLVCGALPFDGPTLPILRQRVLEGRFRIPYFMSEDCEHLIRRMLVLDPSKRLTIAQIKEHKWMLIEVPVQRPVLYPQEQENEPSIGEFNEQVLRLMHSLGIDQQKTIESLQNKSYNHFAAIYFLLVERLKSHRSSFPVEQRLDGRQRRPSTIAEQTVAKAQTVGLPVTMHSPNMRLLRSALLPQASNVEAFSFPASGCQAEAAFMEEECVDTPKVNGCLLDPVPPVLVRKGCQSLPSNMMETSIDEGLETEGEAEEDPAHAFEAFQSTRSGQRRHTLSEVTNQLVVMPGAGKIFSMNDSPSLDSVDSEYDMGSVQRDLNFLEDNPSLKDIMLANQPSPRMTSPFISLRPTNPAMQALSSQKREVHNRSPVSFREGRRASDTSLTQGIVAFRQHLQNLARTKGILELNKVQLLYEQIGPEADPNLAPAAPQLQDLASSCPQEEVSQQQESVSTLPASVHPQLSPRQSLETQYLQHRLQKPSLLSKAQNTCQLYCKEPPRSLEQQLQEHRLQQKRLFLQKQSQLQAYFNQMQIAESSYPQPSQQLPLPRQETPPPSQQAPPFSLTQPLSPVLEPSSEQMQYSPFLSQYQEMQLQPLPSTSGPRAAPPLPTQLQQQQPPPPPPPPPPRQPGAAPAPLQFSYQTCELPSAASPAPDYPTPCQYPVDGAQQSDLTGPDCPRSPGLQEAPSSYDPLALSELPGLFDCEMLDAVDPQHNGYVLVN

For `c1cc(CN2CCOCC2)cc(Nc2nccc(NCCc3cnc[nH]3)n2)c1`, the IC50 in series [1] is greater than 10000 nM; in [2] it was greater than 10000 nM; in [3] it was 185 nM; in series [4], 9030 nM. Moreover, the Kinetic solubility in series [5] came to 200 µM. Further, the results for the % control in series [6], in series [7] and in series [8] were 81%, 65% and 58%, respectively.
For `NS(=O)(=O)c1ccc(CNc2nc(Nc3cccc(CN4CCOCC4)c3)ncc2C2CC2)cc1`, the IC50 is greater than 10000 nM in series [1], greater than 10000 nM in series [2], 187 nM in series [9] and 1310 nM in [10]. The Kinetic_solubility in series [5] stood at 118.7 µM. Also, the % control in series [6] was 87%.
Consider `NS(=O)(=O)c1ccc(CNc2nc(Nc3cccc(NC(=O)N4CCCC4)c3)ncc2Br)cc1`, for which the IC50 in series [1] was greater than 10000 nM; in series [2] it was greater than 10000 nM; in series [9], 192 nM; in [11], 1010 nM; in [12], 488 nM. The Kinetic_solubility in series [5] was determined as 20 µM. In addition, the % control in series [6] worked out at 12%.
For the compound `NS(=O)(=O)c1ccc(CNc2nc(Nc3cccc(CN4CCOCC4)c3)ncc2Br)cc1`, the IC50 in [1] was greater than 10000 nM; in series [2] it was greater than 10000 nM; in series [9], 66 nM; in series [13] it was greater than 10000 nM. The compound also displayed a Kinetic solubility in series [5] of 4.7 µM. Moreover, the % control in series [6] was 3%.

As usually defined, the IC50 is the concentration that inhibits the measured activity by half.
